In PubChem BioAssay AID463111 (Johns Hopkins Ion Channel Center, 2010):
Screen size: about 310,000 compounds; about 2,800 (0.9%) were called active.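 Rule for the calls: active = B-score of the integrated calcium signal more than 4 SD below the library mean, with starting fluorescence not abnormally high; inactive = the rest.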 Many of the other results were omitted from the sample, so actives are more common in it than they were.

Assay: RGS4 potentiators or activators, primary screen, cell-based, HEK293 M3R inducible RGS4, calcium flux (AID 463111);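 for B-score: negative B-score means reduced calcium response which marks RGS4 activation or potentiation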
Settings: HEK293 M3R/inducible RGS4, carbachol calcium flux Fluo4, at 10 µM; hits give low values
Method in brief: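 Material: M3R-expressing HEK293 line, RGS4 induced by doxycycline | Schedule: Overnight RGS4 induction, 30 min dye load 37 °C, 20 min compound RT | Measured by: Fluo4 fluorescence kinetic imaging of calcium | Read-out: Integrated calcium ratio converted to B score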

| SMILES | B-score |
| --- | --- |
| N[C@@H](Cc1ccccc1)C(=O)N1CCOCC1 | inactive |
| CN(C)C(CNC(=O)c1cccc(S(=O)(=O)Nc2ccc(Br)cc2)c1)c1ccco1 (stereo not drawn) | inactive |
| CCOC(=O)c1c(NC(=O)C2CC=CCC2C(=O)O)sc(C)c1CC (stereo not drawn) | inactive |
| CC(=O)NCC(=O)N1CCC(n2nccc2NC(=O)CCCc2ccccc2)CC1 | inactive |
| O=C(Oc1ccc(-c2nnco2)cc1)c1ccc(F)c(S(=O)(=O)N2CCOCC2)c1 | -7.43 (active) |
| N/C(=N\OC(=O)COc1ccc([N+](=O)[O-])cc1)c1ccc(Br)cc1 | inactive |
| CC1=C(C(=O)OC2CCCCC2)C(c2cccnc2)n2ncnc2N1 (stereo not drawn) | inactive |
| O=C(NCc1ccccc1)[C@H]1C[C@@H]1[C@H](NP(=O)(c1ccccc1)c1ccccc1)c1ccccc1 | inactive |
| COc1cc(/C=C2/SC(=S)N(Cc3ccccc3)C2=O)cc(OC)c1O | inactive |
| CCCCC(=O)NNC(=S)NC(=O)C(c1ccccc1)c1ccccc1 | -9.53 (active) |
| Cc1cc2oc3ccc(NCCC4CCCN4C)cc3c(=O)c2cc1C (stereo not drawn) | -9.61 (active) |
| O=C(COC(=O)/C=C/c1ccc(S(=O)(=O)N2CCCCCC2)cc1)NCc1ccccc1Cl | inactive |
| Cc1cccc(C)c1NC(=O)C1(C)c2cccc[n+]2CC(=O)N1Cc1cccs1 (stereo not drawn) | inactive |
| CCOc1ccc(NC(=O)C(C)N2C(=O)c3ccccc3C2=O)cc1 (stereo not drawn) | inactive |
| Cc1ccc(OCC(=O)NC(C)c2ccccc2)cc1C (stereo not drawn) | inactive |
| O=C(NC1(C(F)(F)F)NC(=O)N(Cc2cccnc2)C1=O)c1ccccc1Cl (stereo not drawn) | inactive |
| CCOC(=O)C1C(c2ccc(OC)c(OC)c2)c2c([nH][nH]c2=O)CC1(C)O (stereo not drawn) | inactive |
| Cc1ccc(C)c(NC2=NCC(=O)N2c2ccc3c(c2)OCCO3)c1 | inactive |
| COc1cccc(N(CC(=O)NC2CCCC2)C(=O)CCCC(=O)Nc2ccccn2)c1 | inactive |
| COc1ccc(Cc2nnc(SCC(=O)Nc3ccc(C)c(Cl)c3)[nH]c2=O)cc1 | inactive |
| CC(C)c1ccc(NC(=O)Cn2ncc3ccccc32)cc1 | inactive |

| SMILES | B-score |
| --- | --- |
| Cn1c(N)c(C(=O)COC(=O)c2cnc(Cl)c(Cl)c2)c(=O)n(C)c1=O | inactive |
| O=C(CN1CCCCCC1)N1c2ccccc2Sc2ccc(C(F)(F)F)cc21 | -7.9 (active) |
| C=CCNC(=O)c1ccccc1SCc1c(C)noc1C | inactive |
| CNC(=O)COc1ccc(S(=O)(=O)Nc2ccccc2)cc1 | inactive |
| COc1cc(Cl)ccc1OCc1cc(C(=O)N2CC[C@@H]3CCCC[C@H]3C2)no1 | inactive |
| CCCOc1ccc(Cn2ccnc2)cc1[N+](=O)[O-] | inactive |
| N/C(=N\OC(=O)Cc1ccc([N+](=O)[O-])cc1)c1ccccn1 | inactive |
| Cc1nn(C)cc1N1C(=O)c2cccc3c(N)ccc(c23)C1=O | -8.92 (active) |
| Cc1[nH]n(-c2cccc(Cl)c2)c(=O)c1/C=N/n1c(C)nc2ccccc2c1=O | inactive |
| O=C(Nc1cc2c3c(c1)C1CCCC1CN3CC1CCCC21)c1ccc([N+](=O)[O-])cc1 (stereo not drawn) | -8.07 (active) |
| CN(C)CCCN(C(=O)c1ccc(S(=O)(=O)N2CCCCCC2)cc1)c1nc2cc3c(cc2s1)OCCO3 | -7.42 (active) |
| CS(=O)(=O)Nc1ccc(C(=O)N2CCCC2)cc1 | inactive |
| CC(NCc1nc2ccccc2n1C)C12CC3CC(CC(C3)C1)C2 (stereo not drawn) | inactive |
| CCN1CCN(c2sc(S(C)(=O)=O)nc2S(=O)(=O)c2ccc(Cl)cc2)CC1 | inactive |
| Cc1cc([N+](=O)[O-])ccc1NC1CCCC1 | inactive |
| COCCCNc1nc2ccccc2nc1NS(=O)(=O)c1ccc(F)cc1 | inactive |
| Cc1c(NS(=O)(=O)c2ccc(NC3CCCC3)c([N+](=O)[O-])c2)c(=O)n(-c2ccccc2)n1C | inactive |
| COc1ccc(/C=C(\C#N)c2c[nH]c3ccccc23)cc1 | -9.16 (active) |
| CN(/C(=N/S(=O)(=O)c1cccs1)c1ccccc1)c1ccc(O)cc1 | inactive |
| COC(=O)c1ccc(C2C3=C(Nc4nnnn42)c2ccccc2OC3)cc1 (stereo not drawn) | inactive |
| Cc1nc(N2CCN(c3ccccn3)CC2)c2c(C)c(C(=O)Nc3ccc(F)c(Cl)c3)sc2n1 | inactive |

| SMILES | B-score |
| --- | --- |
| CCCCCN(C(=O)NC(=O)Nc1ccccc1OC)S(C)(=O)=O | inactive |
| Cc1ccc(S(=O)(=O)NCc2ccc(C(=O)NC3CCC(C)CC3)cc2)cc1 (stereo not drawn) | inactive |
| CCOc1ccc(N(C)S(=O)(=O)c2cnc[nH]2)cc1 | inactive |
| Cc1onc(-c2c(F)cccc2Cl)c1C(=O)N(C)CC(=O)Nc1cccc(F)c1 | inactive |
| COCCCNC(=S)NC(=O)c1ccccc1 | inactive |
| CN(C)c1ccc2c(=O)[nH][nH]c(=O)c2c1 | inactive |
| COc1cccc(/C=N/NC(=O)c2[nH]nc3c2CCc2ccccc2-3)c1O | inactive |
| Cc1ccc(/C=C(\C#N)C(=O)Nc2cccc3ncccc23)o1 | inactive |
| Nc1nc(NC(=O)/C=C/c2ccc(F)cc2)nn1-c1ccccc1 | inactive |
| CCC(=O)N1CCCc2ccccc21 | inactive |
| Clc1ccc(-c2ncc3ccccn23)c(Cl)c1 | inactive |
| COc1cc(/C=C(\C#N)c2nc3ccccc3[nH]2)ccc1O | -8.51 (active) |
| CC(C)(C)c1ccc(/C=C/C(=O)Nc2ncccn2)cc1 | inactive |
| COCCCNC(=O)CNC(=O)c1nn(-c2ccc(OC)cc2)c(=O)c2ccccc12 | inactive |
| O=C(Nc1cccn(Cc2c(Cl)cccc2Cl)c1=O)c1ccc(Cl)cc1 | inactive |
| Cc1cc(C(=O)NC2CCCc3c2cnn3-c2cccc(C)c2C)c(C)o1 (stereo not drawn) | inactive |
| CCCN(CCc1ccccc1)C1CCc2c(O)cccc2C1 (stereo not drawn) | -10.2 (active) |
| COc1ccc(CN(C)C(=O)Cc2c[nH]c3ccccc23)c(OC)c1OC | inactive |
| CCCCCC(O)(CCN1CCCCC1)c1ccccc1 (stereo not drawn) | -9.9 (active) |
| O=C1c2ccccc2C(=O)c2c1cccc2N1CCN(C/C=C/c2ccccc2)CC1 | inactive |
| CN(C)C(CNC(=O)c1ccc(S(=O)(=O)NCc2ccco2)cc1)c1ccccc1 (stereo not drawn) | inactive |
